Assays:
CaMKIIδ [1] = target: T1, CaMKIIδ (Homo sapiens, UniProt Q13557); assay type: biochemical; settings: read-out: inhibition of CaMKIIδ enzyme activity
CaMKIIδ [2] = target: T1, CaMKIIδ; test: Radiometric kinase assay; assay type: biochemical
Method in brief: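 Outsourced radiometric assay using conventional filter-binding, which directly measures kinase catalytic activity toward a specific substrate. Run as a concentration-dependent study.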

δ subtype of CaMKII [3] = settings: cited from earlier work; for kinase activity, δ subtype of CaMKII: at 0.5 μM
CaMKII = settings: cited from earlier work
γ subtype of CaMKII = settings: cited from earlier work; for activity against γ subtype of CaMKII: at 1 μM; for inhibition of γ subtype of CaMKII: at 10 μM
δ subtype of CaMKII [4] = settings: cited from earlier work; for activity against δ subtype of CaMKII: at 1 μM; for inhibition of δ subtype of CaMKII: at 10 μM
β subtype of CaMKII [5] = settings: cited from earlier work; for activity against β subtype of CaMKII: at 1 μM; for inhibition of β subtype of CaMKII: at 10 μM
β subtype of CaMKII [6] = settings: cited from earlier work; for kinase activity, β subtype of CaMKII: at 0.5 μM
CaMKIIγ = settings: at 0.5 μM; cited from earlier work
α subtype of CaMKII = settings: cited from earlier work; for kinase activity, α subtype of CaMKII: at 0.5 μM
300 kinases = settings: at 0.5 μM; cited from earlier work

| inhibition at 50 µM (CaMKIIδ [1]) [%] | IC50 (CaMKIIδ [2]) [nM] | IC50 for inhibition of CaMKIIδ enzyme activity (CaMKIIδ [2]; concentration-dependent study, radiometric assay) | SMILES | kinase activity, δ subtype of CaMKII (δ subtype of CaMKII [3]) [%] | Ki (CaMKII) [nM] | activity against γ subtype of CaMKII (γ subtype of CaMKII) | inhibition of γ subtype of CaMKII (γ subtype of CaMKII) [%] | activity against δ subtype of CaMKII (δ subtype of CaMKII [4]) | inhibition of δ subtype of CaMKII (δ subtype of CaMKII [4]) [%] | activity against β subtype of CaMKII (β subtype of CaMKII [5]) | inhibition of β subtype of CaMKII (β subtype of CaMKII [5]) [%] | kinase activity, β subtype of CaMKII (β subtype of CaMKII [6]) [%] | kinase activity, γ subtype of CaMKII (CaMKIIγ) [%] | kinase activity, α subtype of CaMKII (α subtype of CaMKII) [%] | IC50 (CaMKII) [nM] | inhibition of kinase activity, δ subtype of CaMKII (δ subtype of CaMKII [3]; at 0.5 μM in the RBC study) | inhibition of kinase activity, β subtype of CaMKII (β subtype of CaMKII [6]; at 0.5 μM in the RBC study) | number of different kinases with more than 60 percent inhibition (300 kinases) [kinases] | number of different kinases with more than 80 percent inhibition (300 kinases) [kinases] | inhibition of kinase activity, α subtype of CaMKII (α subtype of CaMKII; at 0.5 μM in the RBC study) |
| --- | --- | --- | --- | --- | --- | --- | --- | --- | --- | --- | --- | --- | --- | --- | --- | --- | --- | --- | --- | --- |
| ≥ 50 | ~5000 | single-digit micromolar | CCN(CC)CCCC(C)Nc1nc(/C=C/c2ccccc2)nc2cc(Cl)ccc12 (stereo not shown) [Compound 1, (E)-N4-(7-chloro-2-styrylquinazolin-4-yl)-N1,N1-diethylpentane-1,4-diamine] |  |  |  |  |  |  |  |  |  |  |  |  |  |  |  |  |  |
|  |  |  | CN([C@@H](Cc1ccc(OS(=O)(=O)c2cccc3cnccc23)cc1)C(=O)N1CCN(c2ccccc2)CC1)S(=O)(=O)c1cccc2cnccc12 [KN-62] | 90 | 900 | Neither compound showed activity | 13 | Neither compound showed activity | 9 | Neither compound showed activity | 22 | 90 | 90 | 90 |  |  |  |  |  |  |
|  |  |  | COc1ccc(S(=O)(=O)N(CCO)c2ccccc2CN(C)CC=Cc2ccc(Cl)cc2)cc1 [KN-93] | 90 | 370 | Neither compound showed activity | 33 | Neither compound showed activity | 53 | Neither compound showed activity | 80 | 90 | 90 | 90 | 1000 to 4000 |  |  |  |  |  |
|  |  |  | CN(C)S(=O)(=O)c1ccc2c(c1)/C(=C/c1cc3c([nH]1)CCCC3)C(=O)N2 [SU6656] |  |  |  |  |  |  |  |  |  |  |  |  | ~ 30% | ~ 30% | 38 | 19 | ~ 30% |
